This note sets out measurements from ChEMBL document CHEMBL1649163, “Surfactants, aromatic and isoprenoid compounds, and fatty acid biosynthesis inhibitors suppress Staphylococcus aureus production of toxic shock syndrome toxin 1” (2009).

Holding throughout (format): functional
Assay [1] relates to Staphylococcus aureus. The assay can be described thus: Effect on growth in Staphylococcus aureus MN8 at 0.67 mM after 24 hrs (reference value: 100%). An outline of the steps:
(§1)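 Test-tube growth assay: 10 ml growth medium (brain heart infusion with 10% fetal bovine serum, MgCl2, L-glutamine) inoculated to 5 × 10^6 CFU/ml from a 24 h 37°C preculture. Compound diluted in medium, or dissolved in methanol with methanol-matched controls. After 24 h at 37°C with 5% CO2, OD600 and viable counts read. Growth given as % of CFU/ml of untreated controls in the same experiment.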

Assay [2] has as its system Staphylococcus aureus. In words: microbe, parasite or virus in culture. To be noted: 24 h.
The test system of assay [3] is Staphylococcus aureus. In words: Effect on growth in Staphylococcus aureus MN8 at 1.00 mM after 24 hrs (reference value: 100%). An outline of the steps: as §1
Assay [4] deals with Staphylococcus aureus. In words: microbe, parasite or virus in culture. To be noted: 24 h. The source holds these as a separate data set.
The subject of assay [5] is Staphylococcus aureus. The assay can be described thus: microbe, parasite or virus in culture. To be noted: 24 h. The source holds these as a separate data set.
For assay [6], the system named is Staphylococcus aureus. In words: Effect on growth in Staphylococcus aureus MN8 at 2.00 mM after 24 hrs (reference value: 100%). In short, it runs like this: as §1
The test system of assay [7] is Staphylococcus aureus. The assay can be described thus: Effect on growth in Staphylococcus aureus FRI-1187 at 1.50 mM after 24 hrs (reference value: 100%). An outline of the steps: as §1
Assay [8] deals with Staphylococcus aureus. In words: microbe, parasite or virus in culture. To be noted: 24 h. This is another data set of the same source.
Assay [9] deals with Staphylococcus aureus. In words: microbe, parasite or virus in culture. To be noted: 24 h. The source holds these as a separate data set.
Assay [10] relates to Staphylococcus aureus. In words: Effect on growth in Staphylococcus aureus FRI-1187 at 3.00 mM after 24 hrs (reference value: 100%). An outline of the steps: as §1
The test system of assay [11] is Staphylococcus aureus. In words: microbe, parasite or virus in culture. The note with it: 24 h. This is another data set of the same source.
Assay [12] deals with Staphylococcus aureus. The assay can be described thus: Effect on growth in Staphylococcus aureus MN8 at 75.00 mM after 24 hrs (reference value: 100%). In short, it runs like this:
as §1

The subject of assay [13] is Staphylococcus aureus. In words: Effect on growth in Staphylococcus aureus MN8 at 0.75 mM after 24 hrs (reference value: 100%). In short, it runs like this:
as §1

In assay [14] the test system is Staphylococcus aureus. The assay can be described thus: microbe, parasite or virus in culture. The note with it: 24 h. The source holds these as a separate data set.
Assay [15] relates to Staphylococcus aureus.
The subject of assay [16] is Staphylococcus aureus. In words: Effect on growth in Staphylococcus aureus MN8 at 0.10 % after 24 hrs (reference value: 100%). In short, it runs like this: as §1
Assay [17] relates to Staphylococcus aureus. The source holds these as a separate data set.
Assay [18] concerns Staphylococcus aureus. In words: Effect on growth in Staphylococcus aureus MN8 at 0.50 % after 24 hrs (reference value: 100%). In short, it runs like this:
as §1

Assay [19] has as its system Staphylococcus aureus. This is another data set of the same source.
For assay [20], the system named is Staphylococcus aureus. The assay can be described thus: Effect on growth in Staphylococcus aureus MN8 at 0.20 % after 24 hrs (reference value: 100%). In short, it runs like this:
as §1

The subject of assay [21] is Staphylococcus aureus. In words: microbe, parasite or virus in culture. The note with it: 28 h.
The subject of assay [22] is Staphylococcus aureus. In words: microbe, parasite or virus in culture. To be noted: 32 h.
For assay [23], the system named is Staphylococcus aureus. In words: microbe, parasite or virus in culture. To be noted: 26 h.
The subject of assay [24] is Staphylococcus aureus. In words: microbe, parasite or virus in culture. The note with it: 32 h. This is another data set of the same source.
For assay [25], the system named is Staphylococcus aureus. The assay can be described thus: microbe, parasite or virus in culture. The note with it: 32 h. This is another data set of the same source.
Assay [26] relates to Staphylococcus aureus. The assay can be described thus: microbe, parasite or virus in culture. To be noted: 24 h. This is another data set of the same source.
Assay [27] deals with Staphylococcus aureus. In words: microbe, parasite or virus in culture. The note with it: 26 h. The source holds these as a separate data set.
For assay [28], the system named is Staphylococcus aureus. In words: microbe, parasite or virus in culture. The note with it: 24 h. The source holds these as a separate data set.
In assay [29] the test system is Staphylococcus aureus. The assay can be described thus: Effect on growth in Staphylococcus aureus MN8 at 10.7 mM after 24 hrs (reference value: 100%). In short, it runs like this:
as §1

Assay [30] has as its system Staphylococcus aureus. In words: Effect on growth in Staphylococcus aureus MN8 at 3.75 mM after 24 hrs (reference value: 100%). An outline of the steps: as §1
Assay [31] concerns Staphylococcus aureus. The assay can be described thus: microbe, parasite or virus in culture. To be noted: 24 h. The source holds these as a separate data set.
The test system of assay [32] is Staphylococcus aureus. In words: Effect on growth in Staphylococcus aureus MN8 at 9.0 mM after 24 hrs (reference value: 100%). An outline of the steps: as §1

In general, inhibition refers to the drop in the measured response relative to a control, in per cent. Turning to `Cc1ccc(C(C)C)c(O)c1` [THYMOL], the Activity in assay [1] is given as 99%. The same molecule came in with an inhibition at 670 µM in [2] of 37.4%.

`Oc1c(Cl)cc(Cl)c(Cl)c1Cc1c(O)c(Cl)cc(Cl)c1Cl` [HEXACHLOROPHENE]: the Activity is listed as 143.81% in assay [3], 123.7% in [6], 75% in [7] and 35.2% in assay [10]. The inhibition at 1500 µM in assay [4] worked out at 74.3%. For the same molecule, testing at 3000 µM in assay [5] gave an inhibition of 63.5%. In addition, in [8], testing at 1000 µM gave an inhibition of 48.1%. For the same molecule, in assay [9], the inhibition at 2000 µM was found to be 19.6%.

Take `C=CC(=C)CCC=C(C)C` [MYRCENE]: the inhibition at 75000 µM in assay [11] is 75.2%. Further, the values for the Activity in [12] and in [13] were 76.5% and 110.8%, respectively. The molecule also had an inhibition at 750 µM in assay [14] of 60.3%.

Regarding `O=C(O)c1cc(O)c(O)c(O)c1` [GALLIC ACID], the figures for the “inhibition (INH)” value in assay [15] and in assay [17] were 8.7% and 41.4%, respectively. Also, the Activity was 45% in [16] and 2.6% in assay [18].

`Nc1ccc(C(=O)O)cc1` [AMINOBENZOIC ACID]: the “inhibition (INH)” value in assay [19] worked out at 8.6%. This molecule had an Activity in [20] of 11.8%.

In the case of `CCCCCCCCCCCCOCCOCCOCCOCCO` [LAURETH 4], the inhibition at 10000 µM is 2.9% in [21], 0% in assay [22] and 0.2% in [26]. Moreover, the figures for the inhibition at 20000 µM in [23] and in assay [25] were 1.5% and 0%, respectively. Further, the inhibition at 2000 µM came to 0.1% in assay [24] and 1.7% in assay [27].

`OCCOc1ccccc1` [PHENOXYETHANOL]: the “inhibition (INH)” value in [15] is given as 25.1%; in [17] it was 42.3%. For the same molecule, the Activity in assay [16] came to 54.3%; in assay [18], 32.3%.

`COc1cc(C(=O)O)ccc1O` [VANILLIC ACID] returned an Activity in assay [16] of 24.5%. The “inhibition (INH)” value in [17] is reported as 38.5%.

With `CCCCCCCCCCCC(=O)OCC(O)CO` (racemic) [GLYCEROL MONOLAURATE], the inhibition at 10700 µM in assay [28] is 5.2%. This molecule displayed an Activity in [29] of 36.3%.

With `CC(C)=CCC/C(C)=C/CO` [GERANIOL], the Activity came out at 19.3% in [13] and 3.9% in assay [30]. The same molecule returned an inhibition at 750 µM in assay [14] of 0.7%.

In assay [28], `CCCCCCCCCCCC(=O)NCCOC(=O)C(CC(=O)[O-])S(=O)(=O)[O-].[Na+].[Na+]` (stereo unspecified) [DISODIUM LAURAMIDO MEA] gave an inhibition at 10700 µM of 0.4%. This molecule displayed an Activity in [29] of 29.4%.

Regarding `Oc1ccc(Cc2ccccc2)cc1`, the results for the Activity in assay [3] and in [6] were 70.2% and 37.1%, respectively. The molecule also registered an inhibition at 1000 µM in assay [8] of 91%. Besides, the inhibition at 2000 µM in assay [9] was found to be 77.2%.

The molecule `CCCCCCCCCCCCOCCOCCOCCO` gave an inhibition at 9000 µM in assay [31] of 1%. In [32], the Activity is listed as 7.3%.

For `CC(=O)/C=C/C1=C(C)CCCC1(C)C` [BETA-IONONE], the Activity came to 27.1% in assay [13] and 1% in [30]. This molecule also registered an inhibition at 750 µM in [14] of 10%.

On to `C=CC(C)(O)CCC=C(C)C` (stereo unspecified) [LINALOOL], for which the Activity in [13] stood at 121.6%. The molecule also had an inhibition at 750 µM in [14] of 12.2%.
